How the values were obtained:
[1] = system: HeLa; assay: Cytotoxicity against human HeLa cells assessed as reduction in mean cell viability after 72 hrs by MTT assay; assay type: functional, cell-based
Method in brief: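 HeLa-CCL-2 cells in DMEM with 10% heat-inactivated FBS, 2 mM L-glutamine and nonessential amino acids. Plated at 1000 cells/well with 24 h adherence. Treated in ethanol (1% final) for 72 h at 37 °C under 5% CO₂, with ethanol controls. Absorbance of DMSO-dissolved formazan at 550 nm, 690 nm reference. IC₅₀ by nonlinear regression of percent viability.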

[2] = Cytotoxicity against human GM00637 cells assessed as reduction in mean cell viability after 72 hrs by MTT assay; assay type: cell-based; conditions: GM00637, 72 h
Method in brief: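 SV40-transformed normal skin fibroblasts (GM00637) in MEM Eagle–Earle BSS with 15% heat-inactivated FBS, 2 mM L-glutamine, 2× amino acids and vitamins. Seeded at 10,000 cells/well and left 24 h to adhere. Ethanol-delivered compound (1% final) for 72 h at 37 °C, 5% CO₂. MTT formazan in DMSO read at 550/690 nm. Viability relative to vehicle; IC₅₀ by nonlinear regression.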

[3] = system: DU-145; assay: Cytotoxicity against human DU145 cells assessed as reduction in mean cell viability after 72 hrs by MTT assay; assay type: functional, cell-based; conditions: DU-145, 72 h
Method in brief: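 DU-145 prostate cells in RPMI-1640 with 10% heat-inactivated FBS, penicillin–streptomycin and 2 mM L-glutamine. Seeded at 2000 cells/well and left 24 h to adhere. Compound added in ethanol (1% final) for 72 h at 37 °C, 5% CO₂, with ethanol-only controls. Formazan dissolved in DMSO and read at 550 nm (690 nm reference). IC₅₀ derived by nonlinear regression of viability versus vehicle.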

CCCCn1cnc2c1C(=O)c1ncn(CCCC)c1C2=O
IC50 [1]: 0.44 µM | IC50 [2]: 1.05 µM | IC50 [3]: 1.34 µM

Reference: ChEMBL document CHEMBL2021842, “COMPARE analysis of the toxicity of an iminoquinone derivative of the imidazo[5,4-f]benzimidazoles with NAD(P)H:quinone oxidoreductase 1 (NQO1) activity and computational docking of quinones as NQO1 substrates” (Bioorg Med Chem, 2012)
